Data on 1 compound can be found in ChEMBL document CHEMBL1124794, “Synthesis, chemistry, and antineoplastic activity of alpha-halopyridinium salts: potential pyridone prodrugs of acylated vinylogous carbinolamine tumor inhibitors” (J Med Chem, 1990).

Structures are written as SMILES.

Common to all, as to assay type: functional, Mus musculus
The test system of test [1] is P388. Kind of test: In vivo activity against P388 Lymphocytic Leukemia in CD2F1 mice at the dose of 25 mg/kg, activity expressed as body weight difference. The essentials: (§1)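 CD2F1 mice were inoculated with ascitic fluid holding ca. 10^6 P388 cells. Drug was given daily from 24 h after inoculation, from solutions or suspensions made fresh each day, some as a saline suspension. TDS is survivors/initial animals on day 5. BWD is body weight on day 5 minus day 1. %T/C compares median survival of treated and control mice.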

Test [2] relates to P388. Kind of test: In vivo activity against P388 Lymphocytic Leukemia in CD2F1 mice at the dose of 6.2 mg/kg, activity expressed as body weight difference. In outline:
as §1

For test [3], the system named is P388. Kind of test: In vivo activity against P388 Lymphocytic Leukemia in CD2F1 mice at the dose of 12.5 mg/kg, activity expressed as TDS; 4/4. In outline:
as §1

For test [4], the system named is P388. Kind of test: In vivo activity against P388 Lymphocytic Leukemia in CD2F1 mice at the dose of 25 mg/kg, activity expressed as % T/C. In outline: as §1
The subject of test [5] is P388. Kind of test: In vivo activity against P388 Lymphocytic Leukemia in CD2F1 mice at the dose of 50 mg/kg, activity expressed as TDS; 0/4. The essentials:
as §1

For test [6], the system named is P388. Kind of test: In vivo activity against P388 Lymphocytic Leukemia in CD2F1 mice at the dose of 6.2 mg/kg, activity expressed as % T/C. In outline: as §1
The subject of test [7] is P388. Kind of test: In vivo activity against P388 Lymphocytic Leukemia in CD2F1 mice at the dose of 25 mg/kg, activity expressed as TDS; 4/4. In outline:
as §1

The test system of test [8] is P388. Kind of test: In vivo activity against P388 Lymphocytic Leukemia in CD2F1 mice at the dose of 12.5 mg/kg, activity expressed as % T/C. In outline:
as §1

The subject of test [9] is P388. Kind of test: In vivo activity against P388 Lymphocytic Leukemia in CD2F1 mice at the dose of 12.5 mg/kg, activity expressed as body weight difference. The essentials:
as §1

The test system of test [10] is P388. Kind of test: In vivo activity against P388 Lymphocytic Leukemia in CD2F1 mice at the dose of 6.2 mg/kg, activity expressed as TDS; 4/4. The essentials:
as §1

By T/C is commonly meant the result in the treated group divided by that in the control group, in per cent. Turning to `CC(C)NC(=O)OCc1c(COC(=O)NC(C)C)c(-c2ccc(Cl)[n+](C)c2)n2c1CCC2.[I-]`, the BWD in the test on P388 [1] was -1.1 g; with P388 [2], -0.4 g; in the test with P388 [9], 0.1 g. The TDS is reported as 4 with P388 [3], 0 in the test with P388 [5], 4 in the test with P388 [7] and 4 in the test with P388 [10]. Moreover, the T/C with P388 [4] was determined as 109%; in the test on P388 [6], 98%; in the test with P388 [8] it was 102%.
